The RNAGym collection of RNA variant scans (doi:10.1038/s41586-018-0170-7)

B1: tRNA (parent)
chain: GUUCCGUUGGCGUAAUGGUAACGCGUCUCCCUCCUAAGGAGAAGACUGCGGGUUCGAGUCCCGUACGGAACG

Variants of: B1
Assay: yeast fitness, log relative to wild type (ln ratio); higher = fitter; tRNA-Arg(CCU), competitive growth, 37 C, 1 M NaCl
Summary of the method: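 Variants were counted by 125 bp paired-end Illumina sequencing after pools of a combinatorial tRNA-Arg(CCU) library, held on a HIS3 centromeric plasmid in BY4742 lacking the chromosomal gene, grew ~6.5 generations (~26.5 h) in SC-HIS 1M NaCl at 37 °C. Each genotype's fitness is the natural log of its generations relative to the wild type's. Generations were OD-scaled log2 output/input frequencies, inverse-variance weighted over replicates.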

Question: Which “yeast fitness (ln)” value does the source give for G1A U2C G6U C27U C46U A69G A70U C71U here?
Answer: -0.392

Question: For G1A U2G C27U C46U A70G C71U, which “yeast fitness (ln)” value is on record?
Answer: -0.503

Question: For G1A U2G A43C C46U C66U A70G, which “yeast fitness (ln)” value is on record?
Answer: -0.22

Question: Which “yeast fitness (ln)” value does the source give for G1A U2G A43C C46U C66U A70U here?
Answer: -0.141

Question: For G1A U2G C46U C66U A70U C71U, which “yeast fitness (ln)” value is on record?
Answer: -0.185

Question: With G1A U2C G6U C27U C46U as the variant, how does the “yeast fitness (ln)” value read?
Answer: -0.0885

Question: With G1A U2C G6U C27U A43C C66A A70G as the variant, how does the “yeast fitness (ln)” value read?
Answer: -0.299

Question: With G1A U2G C27U A43C C46U C66A A69G A70G C71U as the variant, how does the “yeast fitness (ln)” value read?
Answer: -0.269

Question: For G1A U2G A69G C71U, which “yeast fitness (ln)” value is on record?
Answer: -0.135

Question: Which “yeast fitness (ln)” value does the source give for G1A U2C G6U C27U A70G C71U here?
Answer: -0.212

Question: Which “yeast fitness (ln)” value does the source give for G1A U2G C27U A43C C66U A70G here?
Answer: -0.315

Question: Which “yeast fitness (ln)” value does the source give for G1A U2G C27U A43C C66U A70U here?
Answer: -0.282

Question: With G1A U2G C27U A43C C66A A69G A70G C71U as the variant, how does the “yeast fitness (ln)” value read?
Answer: -0.472

Question: With G1A U2G C27U C66A A69G A70U C71U as the variant, how does the “yeast fitness (ln)” value read?
Answer: -0.342

Question: Which “yeast fitness (ln)” value does the source give for G1A U2G C27U A43C C66U C71U here?
Answer: -0.452

Question: With G1A U2G C46U A69G C71U as the variant, how does the “yeast fitness (ln)” value read?
Answer: -0.0958

Question: Which “yeast fitness (ln)” value does the source give for G1A U2G C46U C66U A69G A70G C71U here?
Answer: -0.195

Question: With G1A U2G C27U C66U as the variant, how does the “yeast fitness (ln)” value read?
Answer: -0.174

Question: For G1A U2G C46U C66A A70G, which “yeast fitness (ln)” value is on record?
Answer: -0.152

Question: With G1A U2G C46U C66A A70U as the variant, how does the “yeast fitness (ln)” value read?
Answer: -0.109

Question: Which “yeast fitness (ln)” value does the source give for G1A U2C G6U C46U A69G A70U C71U here?
Answer: -0.249

Question: With G1A U2G C27U C66U A70G C71U as the variant, how does the “yeast fitness (ln)” value read?
Answer: -0.321

Question: Which “yeast fitness (ln)” value does the source give for G1A U2G C27U C46U C66U A70G C71U here?
Answer: -0.218

Question: For G1A U2G C27U A43C C66U A70G C71U, which “yeast fitness (ln)” value is on record?
Answer: -0.383

Question: For G1A U2G C27U A43C C46U C66U, which “yeast fitness (ln)” value is on record?
Answer: -0.231

Question: For G1A U2G C27U A43C C46U C66A, which “yeast fitness (ln)” value is on record?
Answer: -0.106

Question: With G1A U2G A43C A69G C71U as the variant, how does the “yeast fitness (ln)” value read?
Answer: -0.219

Question: Which “yeast fitness (ln)” value does the source give for G1A U2G C27U C46U C71U here?
Answer: -0.159

Question: For G1A U2G C27U A43C C71U, which “yeast fitness (ln)” value is on record?
Answer: -0.16

Question: Which “yeast fitness (ln)” value does the source give for G1A U2C G6U C27U C46U C66U A69G A70G C71U here?
Answer: -0.699

Question: Which “yeast fitness (ln)” value does the source give for G1A U2G A43C C66A A70G here?
Answer: -0.241

Question: With G1A U2G A43C C66A A70U as the variant, how does the “yeast fitness (ln)” value read?
Answer: -0.12

Question: For G1A U2G C27U A43C C46U C66U A70U C71U, which “yeast fitness (ln)” value is on record?
Answer: -0.329

Question: For G1A U2G C66A A70U C71U, which “yeast fitness (ln)” value is on record?
Answer: -0.146

Question: For G1A U2G C27U C66U C71U, which “yeast fitness (ln)” value is on record?
Answer: -0.244

Question: With G1A U2G C27U A43C C66U A69G A70G C71U as the variant, how does the “yeast fitness (ln)” value read?
Answer: -0.294

Question: Which “yeast fitness (ln)” value does the source give for G1A U2G A43C A70U C71U here?
Answer: -0.0335

Question: With G1A U2G C66A as the variant, how does the “yeast fitness (ln)” value read?
Answer: -0.0852

Question: Which “yeast fitness (ln)” value does the source give for G1A U2G C66U here?
Answer: -0.159

Question: With G1A U2G C27U C46U A70G as the variant, how does the “yeast fitness (ln)” value read?
Answer: -0.144

Question: With G1A U2G C27U C46U A70U as the variant, how does the “yeast fitness (ln)” value read?
Answer: -0.293

Question: Which “yeast fitness (ln)” value does the source give for G1A U2G C27U A43C C46U C66A C71U here?
Answer: -0.254

Question: Which “yeast fitness (ln)” value does the source give for G1A U2G C46U C71U here?
Answer: -0.25

Question: With G1A U2C G6U C46U A69G A70U as the variant, how does the “yeast fitness (ln)” value read?
Answer: -0.0237

Question: Which “yeast fitness (ln)” value does the source give for G1A U2C G6U C46U A69G A70G here?
Answer: -0.0666

Question: With G1A U2C G6U C27U A43C C46U C66U A70U as the variant, how does the “yeast fitness (ln)” value read?
Answer: -0.243

Question: With G1A U2C G6U C27U C46U A70G C71U as the variant, how does the “yeast fitness (ln)” value read?
Answer: -0.203

Question: With G1A U2C G6U C66A A70G C71U as the variant, how does the “yeast fitness (ln)” value read?
Answer: -0.0113

Question: For G1A U2G C27U A43C C66A A70G, which “yeast fitness (ln)” value is on record?
Answer: -0.255

Question: With G1A U2G C27U A43C C66A A70U as the variant, how does the “yeast fitness (ln)” value read?
Answer: -0.195

Question: Which “yeast fitness (ln)” value does the source give for G1A U2G C46U C66A A69G A70G C71U here?
Answer: -0.173

Question: Which “yeast fitness (ln)” value does the source give for G1A U2G C27U C66A A69G A70G C71U here?
Answer: -0.265

Question: Which “yeast fitness (ln)” value does the source give for G1A U2G C27U A69G C71U here?
Answer: -0.251

Question: Which “yeast fitness (ln)” value does the source give for G1A U2C G6U C27U C46U C66U A70G C71U here?
Answer: -0.169

Question: Which “yeast fitness (ln)” value does the source give for G1A U2G C27U C46U C66U A69G A70U here?
Answer: -0.265

Question: For G1A U2G C27U C46U C66U A69G A70G, which “yeast fitness (ln)” value is on record?
Answer: -0.231

Question: With G1A U2G A43C C46U A69G A70U C71U as the variant, how does the “yeast fitness (ln)” value read?
Answer: -0.29

Question: With G1A U2G C27U A43C C46U C66A A69G A70G as the variant, how does the “yeast fitness (ln)” value read?
Answer: -0.146

Question: Which “yeast fitness (ln)” value does the source give for G1A U2G C27U C46U C66A A70U C71U here?
Answer: -0.185

Question: For G1A U2G A43C C46U, which “yeast fitness (ln)” value is on record?
Answer: -0.042

Question: For G1A U2G A69G A70U C71U, which “yeast fitness (ln)” value is on record?
Answer: -0.0282

Question: With G1A U2C G6U C46U A70U C71U as the variant, how does the “yeast fitness (ln)” value read?
Answer: -0.033

Question: With G1A U2C G6U C46U C66U A69G A70G as the variant, how does the “yeast fitness (ln)” value read?
Answer: -0.183

Question: With G1A U2C G6U C46U C66U A69G A70U as the variant, how does the “yeast fitness (ln)” value read?
Answer: -0.156

Question: Which “yeast fitness (ln)” value does the source give for G1A U2C G6U C66U A69G A70G C71U here?
Answer: -0.221

Question: Which “yeast fitness (ln)” value does the source give for G1A U2C G6U C46U C66A A69G A70U here?
Answer: 0.0136

Question: Which “yeast fitness (ln)” value does the source give for G1A U2C G6U C46U C66A A69G A70G here?
Answer: -0.139

Question: With G1A U2G A43C C46U C66A C71U as the variant, how does the “yeast fitness (ln)” value read?
Answer: -0.138

Question: With G1A U2G A43C C46U C66U C71U as the variant, how does the “yeast fitness (ln)” value read?
Answer: -0.223

Question: Which “yeast fitness (ln)” value does the source give for G1A U2G A43C C71U here?
Answer: -0.129

Question: Which “yeast fitness (ln)” value does the source give for G1A U2G C66U A70G C71U here?
Answer: -0.187

Question: With G1A U2G A70U as the variant, how does the “yeast fitness (ln)” value read?
Answer: -0.124

Question: For G1A U2G A70G, which “yeast fitness (ln)” value is on record?
Answer: -0.0928

Question: For G1A U2C G6U C46U C66U A69G A70U C71U, which “yeast fitness (ln)” value is on record?
Answer: -0.317

Question: Which “yeast fitness (ln)” value does the source give for G1A U2G C27U A43C C46U C66U A70G here?
Answer: -0.172

Question: Which “yeast fitness (ln)” value does the source give for G1A U2G C27U A43C C46U C66U A70U here?
Answer: -0.214

Question: With G1A U2G A43C C46U A69G A70U as the variant, how does the “yeast fitness (ln)” value read?
Answer: -0.132

Question: With G1A U2G A43C C46U A69G A70G as the variant, how does the “yeast fitness (ln)” value read?
Answer: -0.141

Question: For G1A U2G C27U C46U C66U A69G C71U, which “yeast fitness (ln)” value is on record?
Answer: -0.307

Question: With G1A U2G C27U A43C C66U A69G A70G as the variant, how does the “yeast fitness (ln)” value read?
Answer: -0.492

Question: For G1A U2G C27U A43C C66U A69G A70U, which “yeast fitness (ln)” value is on record?
Answer: -0.363

Question: For G1A U2G C27U A43C C46U C66U A69G A70U C71U, which “yeast fitness (ln)” value is on record?
Answer: -0.5

Question: Which “yeast fitness (ln)” value does the source give for G1A U2G C46U A69G A70G C71U here?
Answer: -0.457

Question: For G1A U2G C46U A69G, which “yeast fitness (ln)” value is on record?
Answer: -0.13
